ChEMBL document CHEMBL1154696, “Synthesis and antitumor evaluation of analogues of the marine pyrroloiminoquinone tsitsikammamines” (Eur J Med Chem, 2010)
The source made the active and inactive calls. The rule behind the calls is not given here.

What was measured:
A549 = experiment: Cytotoxicity against human A549 cells after 72 hrs by MTT assay; type: functional, cell-based; conditions: A549, 72 h
In short: (§1)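 Cells plated at 10,000 to 40,000 cells/mL, depending on cell type, and incubated 24 h before treatment. Growth was read after 72 h culture with or without compound. MTT reduction to formazan by living cells was read by spectrophotometry at 570 nm with a 630 nm reference. IC50 growth inhibitory concentrations were derived. NHDF and Wi38 are normal human fibroblasts.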

[1] = Cytotoxicity against human U373 cells after 72 hrs by MTT assay; type: functional, cell-based, U-373MG ATCC; conditions: U373 MG; in short: as §1
PC-3 = experiment: Cytotoxicity against human PC3 cells after 72 hrs by MTT assay; type: functional, cell-based; conditions: PC-3, 72 h; in short: as §1
[2] = Cytotoxicity against human WI38 cells after 72 hrs by MTT assay; type: cell-based; conditions: wi-38, 72 h; in short: as §1
NHDF = experiment: Cytotoxicity against human NHDF cells after 72 hrs by MTT assay; type: cell-based; in short: as §1
U-373MG ATCC = experiment: Cytotoxicity against human apoptosis-resistant U373 cells at 5 uM after 2 hrs by computer-assisted phase contrast microscopy; type: functional, cell-based
In short: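 U373 glioblastoma cells were cultured with or without 5 μM compound. Morphology was followed by quantitative computer-assisted phase-contrast videomicroscopy at 100x and 400x magnification over about 2 h after compound addition, to tell cytotoxic from cytostatic effects.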

Row | SMILES | IC50 (A549) [µM] | IC50 [1] [µM] | IC50 (PC-3) [µM] | Activity [2] | Activity (NHDF) | Activity (U-373MG ATCC)
1 | COc1ccc(C2C=NC3=C2C(=O)c2cc[nH]c2C3=O)cc1 (stereo unspecified) | 7.8 | 7.6 | > 100 | – | – | –
2 | O=C1C2=C(N=CC2c2ccc(O)cc2)C(=O)c2[nH]ccc21 (stereo unspecified) | > 100 | > 100 | > 100 | – | – | –
3 | COc1ccc(-c2c[nH]c3c2C(=O)c2[nH]cc4c2C3=NCC4)cc1 | 38.1 | 4.1 | 55.7 | – | – | –
4 | COc1ccc(-c2c[nH]c3c2C(=O)c2c(CCN)cn(S(=O)(=O)c4ccc(C)cc4)c2C3=O)cc1 | 4.1 | 3.2 | 4.2 | Toxic | Toxic | Active
5 | O=C1c2[nH]cc3c2C(=NCC3)c2[nH]cc(-c3ccc(O)cc3)c21 | 35.2 | 62.2 | 63.7 | – | – | –
6 | COc1ccc(C2CNC3=C2C(=O)c2c(ccn2S(=O)(=O)c2ccc(C)cc2)C3=O)cc1 (stereo unspecified) | 52.4 | 51.9 | 33.7 | – | – | –
7 | COc1ccc(-c2c[nH]c3c2C2=NCCc4cn(S(=O)(=O)c5ccc(C)cc5)c(c42)C3=O)cc1 | 15.4 | 57.4 | > 100 | – | – | –
8 | COc1ccc(-c2c[nH]c3c2C(=O)c2c(c(CCN)cn2S(=O)(=O)c2ccc(C)cc2)C3=O)cc1 | 11.2 | 8.5 | 31.3 | Non-toxic | Non-toxic | –
9 | COc1ccc(-c2c[nH]c3c2C(=O)c2c4c(cn2S(=O)(=O)c2ccc(C)cc2)CCN=C34)cc1 | 3.1 | 41.4 | > 100 | – | – | –
10 | COc1ccc(-c2c[nH]c3c2C(=O)c2[nH]cc4ccnc-3c24)cc1 | > 100 | > 100 | > 100 | – | – | –
11 | COc1ccc(-c2c[nH]c3c2C(=O)c2c(ccn2S(=O)(=O)c2ccc(C)cc2)C3=O)cc1 | 41.3 | 48.2 | 48.2 | – | – | –
12 | COc1ccc(-c2c[nH]c3c2C(=O)c2ccn(S(=O)(=O)c4ccc(C)cc4)c2C3=O)cc1 | 77.6 | > 100 | 24.6 | – | – | –
13 | O=C1c2[nH]cc3c2C(=NCC3)c2c(-c3ccc(O)cc3)c[nH]c21 [TSITSIKAMMAMINE A] | 15.6 | 18.1 | 23 | – | – | –
14 | COc1ccc(C2CNC3=C2C2=NCCc4cn(S(=O)(=O)c5ccc(C)cc5)c(c42)C3=O)cc1 (stereo unspecified) | 9.7 | 18.3 | 20.5 | – | – | –
15 | O=C1c2cc[nH]c2C(=O)c2c(-c3ccc(O)cc3)c[nH]c21 | 74.5 | 37 | > 100 | – | – | –
16 | COc1ccc(-c2c[nH]c3c2C(=O)c2[nH]ccc2C3=O)cc1 | > 100 | > 100 | > 100 | – | – | –
17 | COc1ccc(C2CNC3=C2C(=O)c2c4c(cn2S(=O)(=O)c2ccc(C)cc2)CCN=C34)cc1 (stereo unspecified) | 25.9 | 30.5 | 20.5 | – | – | –
18 | COc1ccc(C2CNC3=C2C(=O)c2ccn(S(=O)(=O)c4ccc(C)cc4)c2C3=O)cc1 (stereo unspecified) | 35.4 | 47.2 | 37.5 | – | – | –
19 | COc1ccc(-c2c[nH]c3c2-c2nccc4c[nH]c(c24)C3=O)cc1 | 80.6 | 97.8 | 88.8 | – | – | –
20 | COc1ccc(-c2c[nH]c3c2C2=NCCc4c[nH]c(c42)C3=O)cc1 | > 100 | > 100 | > 100 | – | – | –
21 | COc1ccc(C(O)CNC2=CC(=O)c3ccn(S(=O)(=O)c4ccc(C)cc4)c3C2=O)cc1 (stereo unspecified) | > 100 | 29.2 | > 100 | – | – | –
22 | COc1ccc(C(O)CNC2=CC(=O)c3c(ccn3S(=O)(=O)c3ccc(C)cc3)C2=O)cc1 (stereo unspecified) | 70.2 | 56.4 | 37.3 | – | – | –
